From the EternaBench riboswitch data

Tested on: MS2 coat protein
Experiment: apparent Kd, MS2 coat protein; higher = weaker binding; RNA-MaP array; FMN 200 µM where present
How it was run: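 Stalled E. coli RNA polymerase produced the designs on Illumina sequencing-chip clusters. SNAP-549-labelled MS2 coat protein was added from 0.7 or 1.5 nM, doubling to 3 µM, without and then with constant ligand, in 100 mM Tris-HCl pH 7.5, 80 mM KCl, 4 mM MgCl2, BSA, DTT, yeast tRNA and Tween-20. The apparent Kd is the median of filtered per-cluster fits of green signal normalised to red-channel RNA signal and control-cluster median Fmax.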

[1] = designed as: ON switch for flavin mononucleotide, no ligand
[2] = ligand present: flavin mononucleotide, designed as: ON switch for flavin mononucleotide
[3] = designed as: OFF switch for flavin mononucleotide, no ligand
[4] = ligand present: flavin mononucleotide, designed as: OFF switch for flavin mononucleotide

UUCAACGAUGAAGGAUAUCUAUAAACAUGAGGACAUGAGGAUCACCCAUGUUGAUCACCCAUGUAGGAGAAGGUCAACAUGAGG
apparent Kd [1]: 0.22 µM | apparent Kd [2]: 0.0682 µM

AAAAAACAUGAGGAUCACCCAUGUGAGGAUAUCCAAAAGUUAAAUAAAAAGACGAAAAGGAGAAGGCGCAAAAA
apparent Kd [3]: 0.11 µM | apparent Kd [4]: 0.0842 µM

GCGUGGUUCUAGAAGGUGCUAGCGAUAAGCUAGCAAGGAUAUAGACAUGAGGAUCACCCAUGUCUUAAAGAAAUGGACACACGC
apparent Kd [3]: 0.00504 µM | apparent Kd [4]: 0.00555 µM

GGGAAGUUAGGAUAUGCUGCUCGUCACUUGCGUGAUGAGUAGCAGAAGGAACAUGAGGAUCACCCAUGUAAAAA
apparent Kd [3]: 0.0319 µM | apparent Kd [4]: 0.0376 µM

GAUCUGUGGCUUUCGCUUUGUUCACAUGAGGAUCACCCAUGUAGAAGGUAGCGGUUGAAAUUCGCUGAGGAUAUACAUAGGUGC
apparent Kd [3]: 0.0244 µM | apparent Kd [4]: 0.0527 µM

AGCUGUGGCCGAGGAUAUCUAUCUUCAAUAACCGAAAUAUAAUCGGACAUGAGGAUCACCCAUGUAGAGAAGGCGGUCUCAGCA
apparent Kd [3]: 0.0336 µM | apparent Kd [4]: 0.0845 µM

CCUAAGGACACAGGAUAUAGCGUGAUGGCUGGACUCCAACGGCGAGCGGCGCUAGAAGGGUGACCACAUGAGGAUCACCCAUGU
apparent Kd [1]: 0.496 µM | apparent Kd [2]: 0.195 µM

GGCUGGUGACAGCAUCCAUCAAAACAUGAGGAUCACCCAUGUAGAAGGCUGUACGGUUACCGUACAGAGGAUAUACAAUGAUGU
apparent Kd [3]: 0.014 µM | apparent Kd [4]: 0.0239 µM

UCUCGACAUGAGGAUCACCCAUGUCAGGAUAUUGUAUUGGAGGUUUUUUACCUUAUGGCAAGAAGGGAUGUGUG
apparent Kd [3]: 0.0206 µM | apparent Kd [4]: 0.0216 µM

GGAUGACAAAGUCAUCCAAAUCGAACAUGAGGAUCACCCAUGUAGGAUAUCCUACUGAAACAGUAGGAGAAGGACAUGUGCUUU
apparent Kd [3]: 0.0529 µM | apparent Kd [4]: 0.157 µM

GUGAUAUUGUAAGGAUAUACUCUGUGAUGAAGAGUAGAAGGUACUUACAUGAGGAUCACCCAUGUUUAACGAGAUACUAAUCGU
apparent Kd [1]: 0.198 µM | apparent Kd [2]: 0.0769 µM

GCCCGGCCCGGGCCCACGGCAUCACAGGAUAUGCCGAUCACAUGAGGAUCACCCAUGUCAACUCCGCAGAAGGGUGAUAUCGUG
apparent Kd [1]: 0.322 µM | apparent Kd [2]: 0.0332 µM

UAAGAUUAUUGAGGAUAUGGUAAUUUUUAUUAACCAGAAGGCAAACUCAACAUGAGGAUCACCCAUGUAUAAAGGGUAUUAGUU
apparent Kd [3]: 0.068 µM | apparent Kd [4]: 0.0634 µM

AAAAAGGGAGGAUAUACAUGAGGAUCACCCAUGUAUCAGACGAAAAAGAGUCUGAAGUGUAGAAGGCCCAAAAA
apparent Kd [3]: 0.0183 µM | apparent Kd [4]: 0.0274 µM

CCCUACGUUUCGUAGCAGUGUCAUCGAGAAGGCCCUGACAUGAGGAUCACCCAUGUUGUUACAUGGGAGGAUAUCGAUGAUGGG
apparent Kd [1]: 0.023 µM | apparent Kd [2]: 0.0061 µM

UUAUGUCGCGUAGGAUAUCAUUAGAUUUGUAAUUUAAUUGUAAUUUCGAUAUGAGAAGGACGUACACAUGAGGAUCACCCAUGU
apparent Kd [3]: 0.0164 µM | apparent Kd [4]: 0.0142 µM

GAUAUGUUAGGAUAUCAAACCUUGUUGAAUCAACGAGCCAGUGAGAAGGAACAUGAGGAUCACCCAUGUGUCCG
apparent Kd [3]: 0.0162 µM | apparent Kd [4]: 0.0163 µM

GAUCGAGAACUCACGGCGUUGCACAUGAGGAUCACCCAUGUGCAGGAUAUGGCCGCCGUCGGAGGCCAGAAGGGCACAGUAGGU
apparent Kd [3]: 0.0102 µM | apparent Kd [4]: 0.02 µM

GGUACCAUCGCAGGAUAUGCUAUCCUUUGGGUAGCAGAAGGGUGAUAACAUGAGGAUCACCCAUGUGGUACCGGGCGUGAGCCC
apparent Kd [1]: 0.0971 µM | apparent Kd [2]: 1.21 µM

AGAGACCUCACAGGAUAUGCUGGACUUUGUCCAGCAGAAGGGUGAUAACAUGAGGAUCACCCAUGUAUGGUCUCCAAAUUUAAU
apparent Kd [1]: 1.11 µM | apparent Kd [2]: 0.131 µM

ACACAACAUGAGGAUCACCCAUGUUUUCGAUUCACAGGAUAUGGGACAUCCGGAGGGUGACCAGAAGGGUGACUCG
apparent Kd [1]: 0.0299 µM | apparent Kd [2]: 0.0188 µM

ACUUGUAAGCAGAAGGCAGUCAUUAUAUUCAUCAUGUAGACAUGAGGAUCACCCAUGUAUAGUACUGAGGAUAUGCAUCGAUAG
apparent Kd [3]: 0.00675 µM | apparent Kd [4]: 0.0103 µM

CACACCGUAGGAGGAUAUCCCUGGACAUGAGGAUCACCCAUGUUUAGCCCGUCCUCAUGUUAGUCGGAGAAGGCCUAGUGGUCG
apparent Kd [3]: 0.0367 µM | apparent Kd [4]: 0.0376 µM

GGAUGACAAAGUCAUCCUAAACGAACAUGAGGAUCACCCAUGUAGGAUAUGGUACUCAAAGAGUACCAGAAGGACAUGUGCCUU
apparent Kd [3]: 0.0337 µM | apparent Kd [4]: 0.2 µM

GUUAAACAUGAGGAUCACCCAUGUAAGGAUAUGCUGCGGUCGCGAUGACGUGACUGCAGCAGAAGGUACAAAUG
apparent Kd [3]: 0.0868 µM | apparent Kd [4]: 0.0965 µM

GGAUGACAAAGUCAUCCUAAACGAACAUGAGGAUCACCCAUGUAGGAUAUGCUUCUCAAAGAGAAGCAGAAGGACAUGUGCCUU
apparent Kd [3]: 0.0351 µM | apparent Kd [4]: 0.276 µM

CAGAUUUGCUAGAAGGGUGACAUGAGGAUCACCCAUGUGCGGGCAGUCCUAUCUUCAUGCCCGCCACAGGAUAUAGCAAUUCUC
apparent Kd [1]: 0.0241 µM | apparent Kd [2]: 0.049 µM

CCGCUGUGAGGAUAUUAGUAGUAGUCAGAAUAGACUAUUACUGAGAAGGCACAUGAGGAUCACCCAUGUUGCGG
apparent Kd [3]: 0.0308 µM | apparent Kd [4]: 0.039 µM

UGAUCGAAAGAUCAUAGAUUCUGCUAGGAUAUGCAGAAGUUGCGCUUUACAUGAGGAUCACCCAUGUAGAAGGAGUAGAGUCUA
apparent Kd [3]: 0.00659 µM | apparent Kd [4]: 0.00678 µM

UAGUUGCUAGGAUAUACUUGGGCAACUACUGAACCUAUAUAACAUGAGGAUCACCCAUGUAGAAGGAGCAUAUA
apparent Kd [3]: 0.0231 µM | apparent Kd [4]: 0.0191 µM

UGUGCUGAAGGAUAUGCGUAAGCUCGGUGACGAGCAGAUCUACAUGAGGAUCACCCAUGUAGAAGGUCAGUACU
apparent Kd [3]: 0.016 µM | apparent Kd [4]: 0.0184 µM

CGGUACUGAGGAUAUACAUGAGGAUCACCCAUGUGUUCUAGCUAGCGUACUGGCUAUUGUAGAAGGCGGUGCUG
apparent Kd [3]: 0.0175 µM | apparent Kd [4]: 0.0998 µM

CGCGUAUGAGGAUAUGCAUAAAAGGGUGCACUGAGUCUGUGACAUGAGGAUCACCCAUGUAGAAGGCGUGCGCA
apparent Kd [3]: 0.0267 µM | apparent Kd [4]: 0.0732 µM

UUUAGUUGCGGGCAGGAUAUGUGUUAAAAUACAUGAGGAUCACCCAUGUGCGGGUAUAACACCCGACAGAAGGGCCAAUCGCGAC
apparent Kd [1]: 0.0736 µM | apparent Kd [2]: 0.0244 µM

AAUUCGUCAGGAUAUGCAUGUAGUUGCUACAUUUCGCCGUUGCAGAAGGGACAUGAGGAUCACCCAUGUAAGUC
apparent Kd [3]: 0.0331 µM | apparent Kd [4]: 0.0343 µM

CGGCGCUGUCGAGAGGAUAUGCGGUGAUGGACAUGAGGAUCACCCAUGUUAGCGAUAGCAUCACGGUAGAAGGCUCUACGGCCUG
apparent Kd [1]: 0.112 µM | apparent Kd [2]: 0.0156 µM

CUUGUACAUGAGGAUCACCCAUGUUAGGAUAUCUCGCCGUCGGCUUGCCGACGGUAUUAGAGAAGGGACAAGGG
apparent Kd [3]: 0.0225 µM | apparent Kd [4]: 0.0267 µM

GGAGCGGAAGGAUAUGCUGCGGGAUUGCAUGGAAAGAAAAUACAUGAGGAUCACCCAUGUAGAAGGUCCGUGAA
apparent Kd [3]: 0.0282 µM | apparent Kd [4]: 0.0701 µM

GUGUAGGGAGGAUAUACAUGAGGAUCACCCAUGUGAAUAAGAUAGAAUAAGAUAAAGUGUAGAAGGUCUAGUGU
apparent Kd [3]: 0.066 µM | apparent Kd [4]: 0.0519 µM

AAUUUAAUACAUGAGGAUCACCCAUGUAAAUUAAUUAAGAUCAAGGAUAUCAGCUCGAUUAGAGCUGAGAAGGUGAUCACAUGU
apparent Kd [1]: 0.368 µM | apparent Kd [2]: 0.0994 µM

AAUGGCAUAGAGAAGGCGCCGCAGCUCUUCCUCCCAUCCCAACGACAUGAGGAUCACCCAUGUAGCGAGGAUAUCUAUACCGUC
apparent Kd [3]: 0.00708 µM | apparent Kd [4]: 0.0125 µM

CGUUGAUGAGGAUAUCGAUGUUAGUACAUGAGGAUCACCCAUGUUAUCCAAGUGUCGUUUCGAGAAGGUAUUGGAC
apparent Kd [3]: 0.216 µM | apparent Kd [4]: 0.348 µM

CAGUACUGAGGAUAUACAUGAGGAUCACCCAUGUGUUCCAGCUAGGAAACUAGCAAAAGUAGAAGGCAGUACUG
apparent Kd [3]: 0.0275 µM | apparent Kd [4]: 0.589 µM

AGAAAGGCAGGAUAUACAUGAGGAUCACCCAUGUUAAGAAAGACGGAAACGUCAAGAAGUAGAAGGGCCAAGAA
apparent Kd [3]: 0.0234 µM | apparent Kd [4]: 0.0211 µM

AAAUACGUAAAGGACACAUGAGGAUCACCCAUGUUUCUGUUCAAGGAUAUGAGGUGAAUGAUCCGUCAGAAGGUGAACUUGCUU
apparent Kd [1]: 0.117 µM | apparent Kd [2]: 0.624 µM

AGUGACUACGUAGGAUAUUAAAUCAUGUACUACAUGAGGAUCACCCAUGUUAAUUUAACAUCAGCUGAGAAGGACGUGGUCACA
apparent Kd [1]: 0.0206 µM | apparent Kd [2]: 0.0116 µM

AGCGAACAUGAGGAUCACCCAUGUGAAAAACAUAGAGGAUAUGUCGCAUGAGUGUAAAAGACAGAAGGCUAUCGCA
apparent Kd [1]: 0.225 µM | apparent Kd [2]: 0.0548 µM

GUAAAGUGAGGAUAUGGUAAAUUAAUUAUUUAUUAAUUAAUCCAGAAGGCACAUGAGGAUCACCCAUGUAAAUG
apparent Kd [3]: 0.0312 µM | apparent Kd [4]: 0.0561 µM

GAACGUGAUGUAAGGAUAUGUAGCCAUCGAGGCGUAUAGAAGGUACAUGAGGAUCACCCAUGUGAGCUCGUUAU
apparent Kd [3]: 0.0367 µM | apparent Kd [4]: 0.0446 µM

UUAAUGAUGUUAGGAUAUACAUGAGGAAUCCUCGUAGAAGGAACAUGACAUGAGGAUCACCCAUGUAACGCUCCGUAGAGCGUA
apparent Kd [1]: 0.0702 µM | apparent Kd [2]: 0.0943 µM

CAGGGUAGAGGAUAUACGUAGGUACAGAUCCGUGUGAUCCUACAUGAGGAUCACCCAUGUAGAAGGCUAGCCUG
apparent Kd [3]: 0.305 µM | apparent Kd [4]: 0.0259 µM

CAGCGAAAGUAGAAGGCAGUACUGAUACAGUACUGAGGAUAUACAUGAGGAUCACCCAUGUACAAAAGCUGGAAAUAAAUAAAA
apparent Kd [3]: 0.00656 µM | apparent Kd [4]: 0.00681 µM

GUAGAGUAAGGAUAUGUUGAAUAGGAUAGAAUGGUUAGAAAGCAGAAGGUACAUGAGGAUCACCCAUGUAAUGU
apparent Kd [3]: 0.0226 µM | apparent Kd [4]: 0.021 µM

CGUGCGUAUGUGAGGAUAUGCUGGUCCUUGGAUCGGCAGAAGGCACAUGAGGAUCACCCAUGUGGUGUCGUACA
apparent Kd [3]: 0.312 µM | apparent Kd [4]: 0.0432 µM

GGUCCACAUGAGGAUCACCCAUGUUAGGAUAUCUCCCGCCUCCUCACUAGAGGCGGACAGAGAAGGAACAUCAA
apparent Kd [3]: 0.026 µM | apparent Kd [4]: 0.078 µM

UUUUACUAGUAAGGAUAUACUAGCGAUUAGCUUGUAGAAGGUACAGUCUUAUGUAUAACAUGUUAACAUGAGGAUCACCCAUGU
apparent Kd [1]: 0.0621 µM | apparent Kd [2]: 0.0345 µM
